Measured values reported in ChEMBL document CHEMBL4265984, “Improved potency and reduced toxicity of the antifungal peptoid AEC5 through submonomer modification” (Bioorg Med Chem Lett, 2018).
Values after ≈ are worked out from the molar mass of the structure shown.

How the values were obtained:
[1] = Selectivity index, ratio of TD50 for human HepG2 cells to MIC>90 for Cryptococcus neoformans H99S serotype A; assay type: toxicity; settings: read-out: Selectivity Index
[2] = Cytotoxicity against human HepG2 cells after 72 hrs by MTT assay; assay type: cell-based; settings: read-out: TD50
[3] = system: Cryptococcus neoformans; test: Antifungal activity against Cryptococcus neoformans H99S serotype A after 72 hrs by presto blue dye based CLSI method; assay type: functional, Cryptococcus neoformans var. grubii H99S
[4] = Hemolytic activity in human RBC at 100 ug/ml after 1 hr relative to control; assay type: ADME, cell-based, Erythrocyte; settings: red blood cells (erythrocytes), read-out: Activity
[5] = system: Erythrocyte; test: Hemolytic activity in human RBC after 1 hr; assay type: ADME, cell-based
Method in brief: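 Hemolysis of human red blood cells is reported as HC10, the concentration giving 10% hemolysis, in µg/mL.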

[6] = Cytotoxicity against mouse NIH/3T3 cells after 72 hrs by MTT assay; assay type: cell-based, NIH3T3; settings: read-out: TD50
[7] = Selectivity index, ratio of TD50 for mouse NIH/3T3 cells to MIC>90 for Cryptococcus neoformans H99S serotype A; assay type: toxicity; settings: read-out: Selectivity Index
[8] = Selectivity index, ratio of HC10 for human RBC to MIC>90 for Cryptococcus neoformans H99S serotype A; assay type: toxicity; settings: red blood cells, read-out: Selectivity Index

For `CCCCCCCCCCCCCNCC(=O)N(CCCCN)CC(=O)N(CC(N)=O)Cc1ccncc1`, the selectivity ratio [1] was 4, the CC50 at 72 h [2] was 104 µg/mL (≈ 195 µM) and the MIC90 [3] was 25 µg/mL (≈ 46.9 µM).
For `CCCCCCCCCCCCCNCC(=O)N(CCCC[N+](C)(C)C)CC(=O)N(CC(N)=O)Cc1cccs1`, the hemolysis at 1 h, 100 ug/ml [4] was 46%, the HC10 [5] was 42.6 µg/mL and the CC50 at 72 h [6] was 115 µg/mL. The CC50 at 72 h [2] was 91.2 µg/mL and the MIC90 [3] was 3.13 µg/mL.
Molecule `CC(C)=CCC/C(C)=C/CC/C(C)=C/CNCC(=O)N(CCCCN)CC(=O)N(CCc1c[nH]c2ccccc12)CC(N)=O` has an MIC90 [3] of 100 µg/mL (≈ 165 µM).
Molecule `CCCCCCCCCCCCCNCC(=O)N(CCCCN)CC(=O)N(CC(N)=O)Cc1ccccc1` has a selectivity ratio [1] of 17, a CC50 at 72 h [2] of 52.2 µg/mL (≈ 98.2 µM) and an MIC90 [3] of 3.13 µg/mL (≈ 5.89 µM).
`CCCCCCCCNCC(=O)N(CCCCN)CC(=O)N(CC(N)=O)Cc1ccco1` gave an MIC90 [3] of over 800 µg/mL.
Molecule `CCCCCCCCCCNCC(=O)N(CCCCN)CC(=O)N(CC(N)=O)Cc1ccco1` has an MIC90 [3] of 400 µg/mL (≈ 834 µM).
Molecule `CCCCCCCCCCCCCNCC(=O)N(CCCNC(=N)N)CC(=O)N(CC(N)=O)Cc1cccs1` has a selectivity ratio [1] of 3, a CC50 at 72 h [2] of 40.8 µg/mL (≈ 72.1 µM) and an MIC90 [3] of 12.5 µg/mL (≈ 22.1 µM).
Work on `CCCCCCCCCCCCCNCC(=O)N(CCCCN)CC(=O)N(CCCn1ccnc1)CC(N)=O` yielded a selectivity ratio [1] of 5, a CC50 at 72 h [2] of 228 µg/mL (≈ 415 µM) and an MIC90 [3] of 50 µg/mL (≈ 90.9 µM).
Work on `CCCCCCCCCCCCCNCC(=O)N(CCCCN)CC(=O)N(CC(N)=O)Cc1ccco1` yielded a hemolysis at 1 h, 100 ug/ml [4] of 30.4%, an HC10 [5] of 56.6 µg/mL and a CC50 at 72 h [6] of 48.6 µg/mL (≈ 93.1 µM). The selectivity ratio [7] was 8, the selectivity ratio [1] was 9 and the CC50 at 72 h [2] was 56.2 µg/mL (≈ 108 µM). It also gave an MIC90 [3] of 6.3 µg/mL (≈ 12.1 µM) and a selectivity ratio [8] of 9.
With `CCCCCCCCCCCCCNCC(=O)N(CCCCN)CC(=O)N(C)CC(N)=O` the selectivity ratio [1] was 1, the CC50 at 72 h [2] was 54.3 µg/mL (≈ 119 µM) and the MIC90 [3] was 50 µg/mL (≈ 110 µM).
Work on `CCCCCCCCCCCCCNCC(=O)N(CCCN)CC(=O)N(CC(N)=O)Cc1cccs1` yielded a selectivity ratio [1] of 15, a CC50 at 72 h [2] of 47.3 µg/mL (≈ 90.3 µM) and an MIC90 [3] of 3.13 µg/mL (≈ 5.98 µM).
In the case of `CNCC(=O)N(CCCCN)CC(=O)N(CC(N)=O)Cc1ccco1`, the CC50 at 72 h [2] is reported as over 800 µg/mL and the MIC90 [3] is reported as over 400 µg/mL.
`CCCCCCCCCCCCCNCC(=O)N(CCCCCCN)CC(=O)N(CC(N)=O)Cc1cccs1` showed a selectivity ratio [1] of 18, a CC50 at 72 h [2] of 56.2 µg/mL (≈ 99.3 µM) and an MIC90 [3] of 3.13 µg/mL (≈ 5.53 µM).
Molecule `CC(C)=CCC/C(C)=C/CC/C(C)=C/CNCC(=O)N(CCCCN)CC(=O)N(CC(N)=O)Cc1ccco1` has a selectivity ratio [1] of 8, a CC50 at 72 h [2] of 800 µg/mL (≈ 1470 µM) and an MIC90 [3] of 100 µg/mL (≈ 184 µM).
In the case of `CCCCCCCCCCCCCNCC(=O)N(CCN)CC(=O)N(CC(N)=O)Cc1cccs1`, the selectivity ratio [1] is reported as 6, the CC50 at 72 h [2] is reported as 40.5 µg/mL (≈ 79.4 µM) and the MIC90 [3] is reported as 6.25 µg/mL (≈ 12.3 µM).
`CCCCCCCCCCCCCNCC(=O)N(CCCCN)CC(=O)N(CC(N)=O)CC1CCCO1` (centres undefined) gave a selectivity ratio [1] of 14, a CC50 at 72 h [2] of 170 µg/mL (≈ 324 µM) and an MIC90 [3] of 12.5 µg/mL (≈ 23.8 µM).
With `CC(C)=CCC/C(C)=C/CNCC(=O)N(CCCCN)CC(=O)N(CC(N)=O)Cc1ccco1` the MIC90 [3] was 400 µg/mL (≈ 841 µM).
Molecule `CCCCCCCCCCCCCNCC(=O)N(CCCCN)CC(=O)N(CC(N)=O)Cc1cccs1` has a hemolysis at 1 h, 100 ug/ml [4] of 48.6%, an HC10 [5] of 37.2 µg/mL and a CC50 at 72 h [6] of 65.9 µg/mL (≈ 123 µM). The selectivity ratio [7] was 21, the selectivity ratio [1] was 25 and the CC50 at 72 h [2] was 79.3 µg/mL (≈ 147 µM). The MIC90 [3] was 3.13 µg/mL (≈ 5.82 µM) and the selectivity ratio [8] was 12.
For `CC(C)=CCC/C(C)=C/CC/C(C)=C/CNCC(=O)N(CCCCN)CC(=O)N(CCCn1ccnc1)CC(N)=O`, the MIC90 [3] was 100 µg/mL (≈ 175 µM).
With `CCCCCCCCCCCCCCCCNCC(=O)N(CCCCN)CC(=O)N(CC(N)=O)Cc1ccco1` the selectivity ratio [1] was 13, the CC50 at 72 h [2] was 40.4 µg/mL (≈ 71.7 µM) and the MIC90 [3] was 3.13 µg/mL (≈ 5.55 µM).
Molecule `CCCCCCCCCCCCCNCC(=O)N(CCCCO)CC(=O)N(CC(N)=O)Cc1cccs1` has a selectivity ratio [1] of 3, a CC50 at 72 h [2] of 31 µg/mL (≈ 57.5 µM) and an MIC90 [3] of 12.5 µg/mL (≈ 23.2 µM).
In the case of `CCCCCCCCCCCCCNCC(=O)N(CCCCN)CC(=O)N(CC(N)=O)Cc1ncc[nH]1`, the selectivity ratio [1] is reported as 6, the CC50 at 72 h [2] is reported as 147 µg/mL (≈ 282 µM) and the MIC90 [3] is reported as 25 µg/mL (≈ 47.9 µM).
Work on `CCCCCCCCCCCCCNCC(=O)N(CCCCN)CC(=O)N(CCc1c[nH]c2ccccc12)CC(N)=O` yielded a selectivity ratio [1] of 14, a CC50 at 72 h [2] of 42.7 µg/mL (≈ 73 µM) and an MIC90 [3] of 3.13 µg/mL (≈ 5.35 µM).
With `CC(C)=CCC/C(C)=C/CC/C(C)=C/CNCC(=O)N(CCCCN)CC(=O)N(CC(N)=O)Cc1cccs1` the MIC90 [3] was 400 µg/mL (≈ 715 µM).
With `CCCCCCCCCCCCCNCC(=O)N(C)CC(=O)N(CC(N)=O)Cc1ccco1` the selectivity ratio [1] was 2, the CC50 at 72 h [2] was 21.1 µg/mL (≈ 45.4 µM) and the MIC90 [3] was 12.5 µg/mL (≈ 26.9 µM).
